From ChEMBL document CHEMBL4043283, “Discovery and Preclinical Development of IIIM-290, an Orally Active Potent Cyclin-Dependent Kinase Inhibitor” (J Med Chem, 2018)
pIC50: −log10 of the molar value.

Columns and labels:
[1] = system: MCF7; assay: Growth inhibition of human MCF7 cells after 48 hrs by MTT assay; assay type: functional; conditions: MCF7, 48 h
In short: (§1)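 Cancer cell lines sourced from the National Cancer Institute (USA). Cells kept in appropriate growth medium at 37 °C, 95% humidity, 5% CO2. Antiproliferation read by tetrazolium (MTT) assay. GI50 values were determined only for compounds selected after an initial single-concentration screen.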

[2] = system: HL-60; assay: Growth inhibition of human HL60 cells at 10 uM after 48 hrs by MTT assay relative to control; assay type: functional; conditions: HL-60, 48 h, read-out: GI
In short: (§2)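 Single-concentration primary screen at 10 μM by MTT assay. Cells were NCI-sourced cancer lines grown in appropriate medium at 37 °C, 95% humidity, 5% CO2. Growth inhibition is expressed relative to control.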

[3] = system: PC-3; assay: Growth inhibition of human PC3 cells after 48 hrs by MTT assay; assay type: functional; conditions: PC-3, 48 h; in short: as §1
[4] = system: Caco-2; assay: Growth inhibition of human Caco2 cells at 10 uM after 48 hrs by MTT assay relative to control; assay type: functional; conditions: Caco-2, 48 h, read-out: GI; in short: as §2
[5] = system: PC-3; assay: Growth inhibition of human PC3 cells at 10 uM after 48 hrs by MTT assay relative to control; assay type: functional; conditions: PC-3, 48 h, read-out: GI; in short: as §2
[6] = system: MIA PaCa-2; assay: Growth inhibition of human MIAPaCa2 cells at 10 uM after 48 hrs by MTT assay relative to control; assay type: functional; conditions: MIA PaCa-2, 48 h, read-out: GI; in short: as §2
[7] = biological target: CDK2/Cyclin A2 (Homo sapiens, UniProt P24941); assay: Inhibition of CDK2/cyclin A (unknown origin) using histone H1 as substrate after 30 mins in presence of [33P]-gamma-ATP by filter binding assay; assay type: protein-complex assay
[8] = system: Caco-2; assay: Growth inhibition of human Caco2 cells after 48 hrs by MTT assay; assay type: functional; conditions: Caco-2, 48 h; in short: as §1
[9] = species: Homo sapiens; assay: Selectivity ratio of IC50 for CDK2/cyclin A (unknown origin) to IC50 for CDK9/cyclin T1 (unknown origin)
[10] = biological target: CDK9/cyclin T1 (Homo sapiens) (UniProt O60563+P50750); assay: Inhibition of CDK9/cyclin T1 (unknown origin) at 0.5 uM using YSPTSPSYSPTSPSYSPTSPKKK as substrate after 30 mins in presence of [33P]-gamma-ATP by filter binding assay relative to control; assay type: protein-complex assay
[11] = system: MCF7; assay: Growth inhibition of human MCF7 cells at 10 uM after 48 hrs by MTT assay relative to control; assay type: functional; conditions: MCF7, 48 h, read-out: GI; in short: as §2
[12] = system: HL-60; assay: Growth inhibition of human HL60 cells after 48 hrs by MTT assay; assay type: functional; conditions: HL-60, 48 h; in short: as §1
[13] = biological target: CDK2/Cyclin A2 (Homo sapiens) (UniProt P24941+P20248); assay: Inhibition of CDK2/cyclin A (unknown origin) at 0.5 uM using histone H1 as substrate after 30 mins in presence of [33P]-gamma-ATP by filter binding assay relative to control; assay type: protein-complex assay
[14] = biological target: CDK9/cyclin T1 (Homo sapiens, UniProt P50750); assay: Inhibition of CDK9/cyclin T1 (unknown origin) using YSPTSPSYSPTSPSYSPTSPKKK as substrate after 30 mins in presence of [33P]-gamma-ATP by filter binding assay; assay type: protein-complex assay
Sequence of CDK9/cyclin T1 (O60563 whole entry): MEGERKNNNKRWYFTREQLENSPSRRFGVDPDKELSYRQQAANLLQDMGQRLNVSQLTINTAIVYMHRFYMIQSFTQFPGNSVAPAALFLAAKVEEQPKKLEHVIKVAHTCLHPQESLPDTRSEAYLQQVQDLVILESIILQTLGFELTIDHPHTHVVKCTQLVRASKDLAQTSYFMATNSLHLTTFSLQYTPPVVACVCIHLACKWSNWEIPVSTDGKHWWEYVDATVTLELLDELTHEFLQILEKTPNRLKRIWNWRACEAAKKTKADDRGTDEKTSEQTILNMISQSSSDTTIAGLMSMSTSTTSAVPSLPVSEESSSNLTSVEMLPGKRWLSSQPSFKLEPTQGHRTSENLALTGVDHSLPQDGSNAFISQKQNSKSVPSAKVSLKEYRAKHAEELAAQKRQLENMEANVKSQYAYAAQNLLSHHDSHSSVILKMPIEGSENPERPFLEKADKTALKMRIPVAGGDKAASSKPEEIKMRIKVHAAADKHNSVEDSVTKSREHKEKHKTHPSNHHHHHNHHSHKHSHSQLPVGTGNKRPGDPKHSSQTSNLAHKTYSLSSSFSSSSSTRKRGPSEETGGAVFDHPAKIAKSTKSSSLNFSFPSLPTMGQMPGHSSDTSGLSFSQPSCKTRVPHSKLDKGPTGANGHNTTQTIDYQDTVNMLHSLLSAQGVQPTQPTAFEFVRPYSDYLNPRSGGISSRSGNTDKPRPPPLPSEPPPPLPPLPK
Sequence of CDK9/cyclin T1 (P50750 whole entry): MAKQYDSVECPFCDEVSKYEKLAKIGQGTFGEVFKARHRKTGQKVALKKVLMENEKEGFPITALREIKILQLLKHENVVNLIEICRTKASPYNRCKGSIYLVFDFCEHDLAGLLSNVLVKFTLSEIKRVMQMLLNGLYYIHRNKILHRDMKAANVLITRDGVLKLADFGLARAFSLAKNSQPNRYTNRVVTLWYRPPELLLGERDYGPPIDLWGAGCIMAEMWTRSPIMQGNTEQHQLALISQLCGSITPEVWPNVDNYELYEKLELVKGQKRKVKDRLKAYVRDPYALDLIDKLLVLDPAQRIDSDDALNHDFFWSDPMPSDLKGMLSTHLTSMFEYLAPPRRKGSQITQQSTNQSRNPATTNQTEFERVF

[15] = system: MIA PaCa-2; assay: Growth inhibition of human MIAPaCa2 cells after 48 hrs by MTT assay; assay type: functional; conditions: MIA PaCa-2, 48 h; in short: as §1
[16] = system: MIA PaCa-2; assay: Cell cycle arrest in human MIAPaCa2 cells assessed as accumulation at S phase at 2 uM after 24 hrs by propidium iodide staining-based flow cytometric method (reference value: 33%); assay type: functional
[17] = system: MIA PaCa-2; assay: Cell cycle arrest in human MIAPaCa2 cells assessed as accumulation at G1 phase at 2 uM after 24 hrs by propidium iodide staining-based flow cytometric method (reference value: 36%); assay type: functional
[18] = system: MIA PaCa-2; assay: Induction of apoptosis in human MIAPaCa2 cells at 2 uM after 24 hrs by propidium iodide staining-based flow cytometric method relative to control; assay type: functional
[19] = system: MIA PaCa-2; assay: Cell cycle arrest in human MIAPaCa2 cells assessed as accumulation at G2 phase at 2 uM after 24 hrs by propidium iodide staining-based flow cytometric method (reference value: 30%); assay type: functional

SMILES	GI50 [1] [µM]	inhibition of growth at 10 µM [2] [%]	GI50 [3] [µM]	inhibition of growth at 10 µM [4] [%]	inhibition of growth at 10 µM [5] [%]	inhibition of growth at 10 µM [6] [%]	pIC50 [7]	GI50 [8] [µM]	Ratio IC50 [9]	inhibition [10] [%]	inhibition of growth at 10 µM [11] [%]	GI50 [12] [µM]	inhibition [13] [%]	pIC50 [14]	GI50 [15] [µM]	Activity [16] [%]	Activity [17] [%]	Activity [18] [%]	Activity [19] [%]
CN1CC[C@H](c2c(O)cc(O)c3c(=O)cc(/C=C/c4cccc(Cl)c4)oc23)[C@H](O)C1	2	35	10	55	53	52	5.52	9	10	53	82	20	5	6.55	10	–	–	–	–
CN1CC[C@H](c2c(O)cc(O)c3c(=O)cc(/C=C/c4c(F)c(F)c(F)c(F)c4F)oc23)[C@H](O)C1	8	80	2	59	82	89	6.22	8	52	92	64	3	42	7.94	1	–	–	–	–
CC[C@@]1(O)C(=O)OCc2c1cc1n(c2=O)Cc2cc3ccccc3nc2-1 [CAMPTOTHECIN]	–	–	–	–	–	–	–	–	–	–	–	–	–	–	–	26	42	3.3	31
